HGIII-sPLA2 inh: human group III sPLA2 inhibitors, primary screen, biochemical, QFRET, BODIPY PC-A2 liposome substrate; QFRET BODIPY PC-A2 liposome hydrolysis, fluorescence; hit rate 0.56% among 370,000; Group 3 secretory phospholipase A2 (Homo sapiens), Q9NZ20; inhibition, % at 12.2 µM; AID 743126, 2013;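 active = inhibition above mean plus 3 SD of compounds lying within the high and low control bounds, cut at about 19% in these data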
ASAP1 inh: inhibitors of human ASAP1 ArfGAP activity, primary screen, biochemical, fluorescence polarization; Arf-GAP with SH3 domain, ANK repeat and PH domain-containing protein 1 (Homo sapiens), …; ASAP1-stimulated ARF1 GTP hydrolysis, GDP FP detection; inhibition, % at 16.5 µM; hit rate 0.19% among 360,000; in the data active = inhibition above about 25%
MsrA inh: bovine MsrA enzyme inhibitors, primary screen, biochemical, absorbance, HTS; Methionine sulfoxide reductase A (Bos taurus); purified bovine MsrA, absorbance read-out; inhibition, % at 15.5 µM; hit rate 0.75% among 360,000; AID 651718, 2012; in the data active = inhibition above about 4.5%
ARFGAP1 inhibitor: inhibitors of rat ARFGAP1 GAP activity, primary screen, biochemical, fluorescence polarization, GDP tracer; inhibition, % at 16.5 µM; Arfgap1-stimulated ARF1 GTP hydrolysis, GDP FP detection; hit rate 0.26% among 360,000; AID 651572, 2012;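 active = inhibition above a per-plate limit, mean inhibition of low control wells plus 3 SD, cut at about 25% in these data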
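Repeats: one replicate per compound; assay system: rat Arfgap1 catalytic domain, aa 1-136; times: enzyme reaction 120 min at 25 °C after 20 min preincubation; detection: FP of antibody-bound GDP Alexa 633 tracer, ex 620/em 688 nm; benchmarks: high control wells lacking Arfgap1, low control full reaction with DMSO; reagent: human ARF1(Δ1-17)-GTP substrate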
MsrA act: bovine MsrA enzyme activators, primary screen, biochemical, absorbance, HTS; Methionine sulfoxide reductase A (Bos taurus); purified bovine MsrA, absorbance read-out; activation, % at 10.6 µM; hit rate 0.3% among 360,000; AID 602163, 2012; in the data active = activation above about 7.5%
Rev-erbA mod: modulators of Rev-erb alpha DNA binding, primary screen, biochemical, FITC-DNA, fluorescence polarization, uHTS; hit rate 0.79% among 370,000; Rev-erbα–FITC-DNA binding, 90 min; AID 1259318, 2017; Nuclear receptor subfamily 1 group D member 1 (Homo sapiens), P20393; activity, % at 10 µM;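 active = activity above about 14%, limit read from the data; passing the limit was not always enough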
Target sequence (P20393 whole entry, looked up): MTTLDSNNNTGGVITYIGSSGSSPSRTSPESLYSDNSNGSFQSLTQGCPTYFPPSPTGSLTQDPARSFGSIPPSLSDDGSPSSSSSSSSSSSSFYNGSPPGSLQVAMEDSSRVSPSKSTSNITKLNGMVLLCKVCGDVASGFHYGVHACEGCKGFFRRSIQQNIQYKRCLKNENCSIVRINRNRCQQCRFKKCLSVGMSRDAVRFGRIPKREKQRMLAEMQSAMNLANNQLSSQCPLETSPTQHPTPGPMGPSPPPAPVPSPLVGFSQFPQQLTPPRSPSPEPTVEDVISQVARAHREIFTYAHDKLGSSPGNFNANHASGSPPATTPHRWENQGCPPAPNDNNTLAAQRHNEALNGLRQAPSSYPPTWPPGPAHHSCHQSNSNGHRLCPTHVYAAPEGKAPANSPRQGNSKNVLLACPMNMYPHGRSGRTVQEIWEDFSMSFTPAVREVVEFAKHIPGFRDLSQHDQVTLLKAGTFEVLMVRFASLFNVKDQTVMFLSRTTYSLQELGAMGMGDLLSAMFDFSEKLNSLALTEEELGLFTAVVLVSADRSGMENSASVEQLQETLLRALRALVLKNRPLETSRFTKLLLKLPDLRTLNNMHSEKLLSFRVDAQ
NR1D1 mod conf: modulators of Rev-erb alpha DNA binding, confirmation, biochemical, FITC-DNA, fluorescence polarization, single point. shares compounds with Rev-erbA mod. hit rate 61% among 3,000. AID 1259319, 2017. 90 min. activation, % at 25 µM;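 active = activation at or above a set limit, or at least 3 SD above the negative control mean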
RORg DNA counter: modulation of RORgamma DNA binding, dose response, counter-screen for Rev-erb alpha modulator project, biochemical, fluorescence polarization, FITC-DNA. IC50, µM. hit rate 8% among 910. purified RORgamma protein-FITC-DNA binding. shares compounds with Rev-erbA mod;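 active = Compounds whose fitted half-maximal concentration for disrupting protein-DNA binding is below 10 micromolar; the record names Rev-erb in its text, so the target is in doubt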
Each line names hits and unclear results; the compound was inactive in the other large screens (follow-up assays come after a bar, where shown). In the library only some 2.7% were active in any assay of this set; here they are far more common.

O=C(Nc1ccccc1)c1cccc(-c2nnc(-c3ccccc3)o2)c1	Rev-erbA mod 30 | NR1D1 mod conf inactive
CC1CN(C(=O)C2CCCC2)C(C)CN1C(=O)C1CCCC1 (stereo not drawn)	none
COc1cc(NC(=O)c2[nH]c(C)c(C(C)=O)c2C)c(OC)cc1Cl	none (no result: ASAP1 inh, MsrA inh, ARFGAP1 inhibitor, MsrA act)
CCOc1ccc(-n2c(SCC(=O)Nc3ccc(OCc4ccccc4)cc3)nnc2-c2ccc(Cl)cc2)cc1	none (no result: ASAP1 inh, MsrA inh, ARFGAP1 inhibitor, MsrA act)
Cn1cc(/C=C/c2cc[n+](C)cc2)c2cc(F)ccc21	none (no result: HGIII-sPLA2 inh, ASAP1 inh, MsrA inh, ARFGAP1 inhibitor, Rev-erbA mod)
CC(=O)N1N=C(c2ccc3ccccc3c2)OC1(C)C	none
Nc1nccnc1C(=O)OCC(=O)N1CCN(S(=O)(=O)c2ccc(Cl)cc2)CC1	none
COc1cc(C(=O)NCc2ccc(-c3nc4ccccc4o3)cc2)cc(OC)c1OC	Rev-erbA mod 25.8 | NR1D1 mod conf inactive
CC(OC(=O)c1ccc(Cl)cc1)C(=O)NCc1ccc2c(c1)OCO2 (stereo not drawn)	none
O=c1c2sc3nc(N4CCOCC4)c4c(c3c2ncn1C(c1ccccc1)c1ccccc1)CCCC4	Rev-erbA mod 30 | NR1D1 mod conf 27
COc1ccc(C(=O)N2CCCC(CCC(=O)NCc3ccc(F)c(F)c3)C2)cc1F (stereo not drawn)	none
Cn1nc(-c2ccccc2)cc1NC(=O)c1ccccc1	Rev-erbA mod 41.2 | NR1D1 mod conf inactive
CCCCOC(=O)Cn1c(=O)c2c(nc3n2CCCCN3c2ccc(C)cc2)n(C)c1=O	none
O=C(OCC#CCSc1nnc(-c2ccccc2)o1)c1ccc(F)cc1	none (no result: ASAP1 inh, MsrA inh, ARFGAP1 inhibitor, MsrA act)
O=C(NC1CCCc2c1cnn2-c1ccccc1F)c1ccncc1 (stereo not drawn)	none
COc1ccc(OC)c(NC(=O)C2(C)CCN2CCOc2ccccc2)c1 (stereo not drawn)	none
COc1ccc(Cl)cc1C(=O)Nc1ccc(Br)c(C)n1	Rev-erbA mod 28 | NR1D1 mod conf inactive
CNc1nc(N)c([N+](=O)[O-])c(Nc2cccc(OC)c2)n1	none (no result: ASAP1 inh, MsrA inh, ARFGAP1 inhibitor, MsrA act)
CCn1cc(C2N3CC4(C)CN2CC(C)(C3)C4=O)c2ccccc21 (stereo not drawn)	Rev-erbA mod 50.0 | NR1D1 mod conf 56.1 | RORg DNA counter inactive
CCc1ccc(CNC(=O)CCCn2c(=O)c3cccn3c3cccnc32)cc1	none
COc1ccc(NC(=O)CSc2nnc(-c3cccs3)n2N)c(OC)c1	Rev-erbA mod 12.8 | NR1D1 mod conf inactive
O=C(Nc1nc(-c2ccccc2)c(C(=O)c2ccccc2)s1)c1ccc(S(=O)(=O)N2CCCCC2)cc1	Rev-erbA mod 23 | NR1D1 mod conf 85 | RORg DNA counter inactive
Cc1cccc(C)c1C(O)c1ncc(-c2ccc(F)cc2)[nH]1 (stereo not drawn)	none (no result: HGIII-sPLA2 inh, ASAP1 inh, MsrA inh, ARFGAP1 inhibitor, Rev-erbA mod)
CC1CC1C(=O)Nc1nc(-c2cccs2)c(-c2cccs2)s1 (stereo not drawn)	Rev-erbA mod 53 | NR1D1 mod conf 75 | RORg DNA counter inactive
COc1nc2c(C)cccc2cc1-c1noc(-c2ccco2)n1	Rev-erbA mod 20 | NR1D1 mod conf inactive
Cc1ccc2[nH]c(=O)c(CN(C(=O)c3cccs3)c3ccccc3)cc2c1	Rev-erbA mod 52 | NR1D1 mod conf 96 | RORg DNA counter inactive
COc1ccc2nc(SCc3cccnc3)c(C#N)cc2c1	Rev-erbA mod 86 | NR1D1 mod conf 56 | RORg DNA counter inactive
C[C@H]1[C@@H](NCC2CCCCC2)CC[C@@]23CCCN2C(=O)CCC[C@@H]13	none (no result: ASAP1 inh, MsrA inh, ARFGAP1 inhibitor, MsrA act)
O[C@H](COc1cccc(Cl)c1)CN1CCC(C(O)(c2ccccc2)c2ccccc2)CC1	none (no result: ASAP1 inh, MsrA inh, ARFGAP1 inhibitor, MsrA act)
CC(C)Cn1c(N)c(C(=O)CSc2ncnc3sc4c(c23)CCCC4)c(=O)n(C)c1=O	Rev-erbA mod 65 | NR1D1 mod conf inactive
O=c1[nH]c(-c2ccc3c(c2)OCO3)nc2c1sc(=S)n2-c1ccccc1	Rev-erbA mod 76 | NR1D1 mod conf inactive
CCCCCN1CCCCC(NC(=O)CSc2ccccc2)C1=O (stereo not drawn)	none (no result: ASAP1 inh, MsrA inh, ARFGAP1 inhibitor, MsrA act)
CC1=CC(C)(C)N(C(=O)CSc2nncn2C)c2ccccc21	none
COc1ccc(OC)c(-c2cc(C(=O)Nc3cc(C)n(Cc4ccc(Cl)cc4)n3)no2)c1	Rev-erbA mod 15.6 | NR1D1 mod conf inactive
CC(=O)Nc1ccc(-c2ccnc3c2CC(C)(C(=O)NCc2ccc(N(C)C)cc2)O3)cc1 (stereo not drawn)	none
Cc1cc(/C=C2\C(=N)N3C(SCc4ccccc4)=NSC3=NC2=O)c(C)n1Cc1ccccc1	Rev-erbA mod 73 | NR1D1 mod conf 41
CCN(CC)S(=O)(=O)c1ccc(O)c(C(=O)OCC(=O)N2CCCc3ccccc32)c1	none
CCCCNC(=O)C1(C(=O)C2CC2)CC(C(=O)OCC)=NO1 (stereo not drawn)	none (no result: ASAP1 inh, MsrA inh, ARFGAP1 inhibitor, MsrA act)
COc1cc(C(C)=O)ccc1Oc1ncnc2c1cnn2-c1ccc(F)cc1	Rev-erbA mod 25.1 | NR1D1 mod conf inactive
CC(OC(=O)c1cc(Br)ccc1O)C(=O)NCc1ccc2c(c1)OCO2 (stereo not drawn)	Rev-erbA mod 35 | NR1D1 mod conf 23
Cc1cc(NCCCOC(C)C)n2c(nc3ccccc32)c1C#N	Rev-erbA mod 44.3 | NR1D1 mod conf inactive
NS(=O)(=O)c1ccc(CCn2c(=S)[nH]c3ccc(F)cc3c2=O)cc1	Rev-erbA mod 58 | NR1D1 mod conf 40 | RORg DNA counter inactive
C(=C\c1ccccc1)/CN1CCN(C(c2ccccc2)c2ccccc2)CC1	none
Cc1cc2c(s1)c1cnn(Cc3c(Cl)ccc(C)c3F)c(=O)c1n2C	Rev-erbA mod 233 (no result: ASAP1 inh, MsrA inh, ARFGAP1 inhibitor, MsrA act) | NR1D1 mod conf 81 | RORg DNA counter inactive
O=C(OCC(=O)N1CCCc2ccccc21)c1cc(Br)ccc1O	Rev-erbA mod 36 | NR1D1 mod conf 26
O=C(/C=C/c1ccccc1)C1=C(O)C(=O)N(CCO)C1c1ccccc1[N+](=O)[O-] (stereo not drawn)	none
COC(=O)C1=C(C)N(Cc2ccc(C(F)(F)F)cc2)C(=NCc2ccccc2C(F)(F)F)NC1c1cccc(Cl)c1 (stereo not drawn)	none (no result: MsrA act)
